Sampled rows, rich in hits. Any-hit rate of the full collection: about 2.3%.
ABCG2 block: human ABCG2 inhibition, ABCB1 as counter-screen | Q9UNQ0 | IgMXP3 cells, JC-1 efflux, flow cytometry | inhibition, % at 6.6 µM | actives 0.1% (n = 190,000) | AID 1325;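 active = inhibition above 80%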
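Assay system – ABCG2 IgMXP3 and barcoded ABCB1 CCRF-Adr cell mix · Input – 3 million cells/mL in well · Reagent – JC-1 fluorescent substrate · Compound – single test compound dose, 6.6 µM final · Timing – 10 min exposure at 25 °C with rotation, no wash · Detection – flow cytometry of retained JC-1 fluorescence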
MEKK3 PB1 HTS: MEKK3-MEK5 PB1 interaction, increase or decrease; Q99759; bead-based flow cytometry, Alexa488-MEK5 binding to MEKK3; actives lie on both sides; 0 = blocked by unlabeled MEK5, 100 = vehicle; binding response (% of control), % at 10 µM; actives 1.4% (n = 290,000); AID 1529;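 active = binding response more than 3 SD above or below the average of its plate-row segment, actives on both sides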;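 also: Alexa488 bead fluorescence after subtracting the streptavidin-only scavenger bead signal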
Target sequence (Q99759 whole entry, looked up): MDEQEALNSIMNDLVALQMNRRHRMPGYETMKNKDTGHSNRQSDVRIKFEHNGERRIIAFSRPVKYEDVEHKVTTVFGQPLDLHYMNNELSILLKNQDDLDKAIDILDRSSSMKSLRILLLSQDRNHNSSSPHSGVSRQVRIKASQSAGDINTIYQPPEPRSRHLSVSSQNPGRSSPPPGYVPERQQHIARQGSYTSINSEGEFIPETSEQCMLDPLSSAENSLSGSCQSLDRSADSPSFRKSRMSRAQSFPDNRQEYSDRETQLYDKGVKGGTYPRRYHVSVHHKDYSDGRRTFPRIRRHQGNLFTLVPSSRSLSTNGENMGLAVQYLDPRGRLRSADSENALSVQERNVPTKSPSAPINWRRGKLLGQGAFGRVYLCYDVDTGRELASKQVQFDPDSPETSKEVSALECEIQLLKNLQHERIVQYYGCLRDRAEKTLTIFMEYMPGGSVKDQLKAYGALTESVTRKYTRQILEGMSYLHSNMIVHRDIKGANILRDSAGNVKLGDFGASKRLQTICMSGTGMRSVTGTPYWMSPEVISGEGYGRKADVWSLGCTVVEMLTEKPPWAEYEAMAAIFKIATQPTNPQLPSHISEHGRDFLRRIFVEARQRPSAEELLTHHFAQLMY
MEKK2mut PB1 HTS: signal of MEK5 binding to mutant human MEKK2 PB1 domain; actives 0.35% (n = 290,000); percent response, % at 10 µM; bead flow cytometry, Alexa488-MEK5 binding to MEKK2 mutant; in the data active = percent response above about 24%, passing the limit was not always enough
ABCB1 block: human ABCB1 inhibition, ABCG2 as counter-screen | CCRF-Adr cells, JC-1 efflux, flow cytometry | inhibition, % at 6.6 µM | actives 0.067% (n = 190,000) | AID 1326; in the data active = inhibition above about 40%;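 also: higher value means more JC-1 retained so stronger ABCB1 efflux block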
MEKK2wt PB1 HTS: raises or lowers MEK5 binding to wildtype human MEKK2 PB1 domain; actives 1.1% (n = 290,000); bead flow cytometry, Alexa488-MEK5 binding to MEKK2 WT; actives lie on both sides; Q9Y2U5; binding response (% of control), % at 10 µM; in the data active = binding response below about 67% or above about 130%
MEKK2wt confirm: raises or lowers MEK5 binding to wildtype human MEKK2, retest | shares compounds with MEKK3 PB1 HTS | bead flow cytometry, Alexa488-MEK5 binding to MEKK2 WT; actives lie on both sides | binding response (% of control), % at 10 µM | actives 2.4% (n = 5,900) | AID 1892; in the data active = binding response below about 16% or above about 210%; inactive = in between
MEKK2mut-MEK5: signal of MEK5 binding to mutant human MEKK2, retest; AID 1893; actives 2% (n = 5,900); shares compounds with MEKK3 PB1 HTS; bead flow cytometry, Alexa488-MEK5 binding to MEKK2 mutant; percent response, % at 10 µM; in the data active = percent response mostly above about 71%, no sharp cut-off; inactive = mostly below about 38%;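 also: higher means compound restores mutant binding toward wildtype level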
MEKK3 confirm: MEKK3-MEK5 PB1 inhibition, single concentration confirmation; actives 1.8% (n = 5,900); bead flow cytometry, Alexa488-MEK5 binding to MEKK3; stronger effect = lower value; AID 1894; binding response (% of control), % at 10 µM; shares compounds with MEKK3 PB1 HTS;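 active = binding response below 72% of control, or above a set upper limit, though filed actives all read lower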
Numbers stand for hits; – = inactive; · = no result shown; [ ] = remark or other dose.

SMILES	ABCG2 block	MEKK3 PB1 HTS	MEKK2mut PB1 HTS	ABCB1 block	MEKK2wt PB1 HTS	MEKK2wt confirm	MEKK2mut-MEK5	MEKK3 confirm
Cc1cc(/C=C2\C(=O)NN(c3ccccc3)C2=O)c(C)n1-c1ccccc1O	·	36[inhibitor]	–	·	32[inhibitor]	–	–	–
COc1ccc(/C=N/Nc2cc(N3CCCC3)nc(N3CCCC3)n2)cc1	–	130	–	–	142	–	–	–
CC(C)n1c(O)c(/C=C2\C=Nc3ccccc32)sc1=Nc1ccccc1	–	13.0[inhibitor]	–	–	22.0[inhibitor]	–	–	–
O=C(CS(=O)(=O)c1ccc(F)cc1)NCCS(=O)(=O)c1ccccc1	·	–	–	·	–	·	·	·
CCOC(=O)C1=C(CC)OC(N)=C(C#N)C1c1cccs1 (configuration not stated)	–	74.0[inhibitor]	–	–	–	–	–	–
CCC(Sc1nc2ccccc2o1)C(=O)O (configuration not stated)	–	–	–	–	–	·	·	·
COC(=O)c1cc(C(=O)OC)cc(N2C(=O)CC(NNC(=O)c3ccc(C)cc3)C2=O)c1 (configuration not stated)	–	61[inhibitor]	–	–	–	–	–	–
Brc1ccc(-n2c(SCc3nc4ccccc4[nH]3)nnc2-c2ccncc2)cc1	–	150	–	–	–	–	–	–
c1ccc(CCNCCCOc2cccc3ccccc23)cc1	·	–	33	·	161	–	–	–
O=C(Nc1cccc(-c2cccc(F)c2)c1)C1CCN(C2CCC2)CC1	·	–	–	·	146	–	–	–
Cc1c(C(N)=O)sc(N)c1C(=O)OC(C)C	–	122	–	–	–	–	–	–
Cc1ccccc1NC(=S)c1nc2ccccc2[nH]1	–	–	–	–	–	·	·	·
C=CCNC(=O)COC(=O)/C=C/c1cccs1	–	–	–	–	–	·	·	·
CCN(CC)C(=O)c1cc(C(C)(C)C)c(O)c(C(C)(C)C)c1	–	128	–	–	–	–	–	–
Cc1ccc(N(CC(O)CN2C(=O)NC(C)(C)C2=O)S(=O)(=O)c2ccc([N+](=O)[O-])cc2)cc1 (configuration not stated)	·	–	–	·	–	·	·	·
Cc1cc(C(F)F)nn1CC(=O)Nc1cc([N+](=O)[O-])ccc1F	–	–	–	–	–	·	·	·
CCN(CC(O)CON=C1c2ccccc2-c2ccccc21)S(=O)(=O)c1ccc(C)cc1 (configuration not stated)	–	141.0	–	–	–	–	–	–
Cc1ccc2c(Cl)cc(Cl)c(OCC(=O)O)c2n1	–	129	–	–	–	–	–	–
Cc1ccc(Nc2cc(C)nc(NCc3ccccc3)n2)cc1	–	–	–	–	151	–	–	–
COc1ccc(C(=O)Nc2ccccc2C(=O)Nc2ccccc2C(=O)O)cc1	·	–	–	·	–	·	·	·
O=C(/C=C/c1ccccc1Cl)N(Cc1ccc(Cl)cc1)C1CCS(=O)(=O)C1 (configuration not stated)	–	–	–	–	–	·	·	·
Cc1cc(C(F)F)nn1CC(=O)NCc1ccccc1F	–	141	–	–	–	–	–	–
Cc1c(C)n(-c2ccc(Cl)cc2)c2ncnc(N)c12	·	–	–	·	–	·	·	·
Cc1ccc(CCN2CC(C(=O)NCCN3CCCCCC3)CC2=O)cc1 (configuration not stated)	–	–	62.0	–	161.0	–	72.0	–
CN(CC(=O)Nc1ccccc1Br)CC(=O)Nc1ccccc1C(F)(F)F	·	–	–	·	–	·	·	·
SMILES	ABCG2 block	MEKK3 PB1 HTS	MEKK2mut PB1 HTS	ABCB1 block	MEKK2wt PB1 HTS	MEKK2wt confirm	MEKK2mut-MEK5	MEKK3 confirm
CCOC(=O)C1=C(C)N(C)C(C)=C(C(=O)OCC)C1c1ccc(Cl)cc1	–	130	–	–	–	–	–	46
COc1ccc(C(=O)O)cc1NC(=S)NC(=O)C(c1ccccc1)c1ccccc1	·	–	–	·	–	·	·	·
COc1ccc([N+](=O)[O-])cc1/C=N/NC(=O)CNC(=O)C(c1ccccc1)c1ccccc1	–	165	–	–	–	–	–	–
COc1ccc(S(=O)(=O)N(CCC(N)=O)Cc2ccco2)cc1OC	·	50[inhibitor]	–	·	–	–	–	–
CCc1c(C)nc2ncnn2c1N1CCCC(C(=O)NCc2cccs2)C1 (configuration not stated)	–	–	–	–	–	·	·	·
CCN(CC)CC(=O)Nc1ccc2c(c1)N(C(=O)CN(CC)CC)c1ccccc1CC2	·	–	–	·	–	·	·	·
Cc1ccccc1NC(=O)c1c(C)nc(SCC(=O)OCc2ccccc2)c(C#N)c1-c1ccc(F)cc1	–	144	–	–	–	–	–	–
CCN(CC(O)CON=C1c2ccccc2-c2ccccc21)S(=O)(=O)c1ccc(Cl)cc1 (configuration not stated)	–	–	–	–	–	·	·	·
O=C(Nc1ccccc1)N1N=CCC1c1ccccc1 (configuration not stated)	–	–	–	–	–	·	·	·
O=C(CSc1nc2ccccc2s1)Nc1ccc2c(c1)OCO2	–	158	–	–	–	–	–	–
O=C(Cn1cnc2c(nnn2Cc2ccc(Cl)cc2)c1=O)N1CCCc2ccccc21	–	69[inhibitor]	–	–	–	–	–	–
O=C(NNC(=O)C1C2C=CC(C2)C1C(=O)O)c1cc(Cl)ccc1O (configuration not stated)	·	–	–	·	–	·	·	·
O=S(=O)(c1ccc(F)cc1)c1nc(-c2ccco2)oc1Nc1ccc(F)cc1	–	137	–	–	–	–	–	–
Cn1cc(CN2CCCC(C(=O)c3ccc(-c4ccccc4)c(F)c3)C2)cn1 (configuration not stated)	–	–	–	–	–	·	·	·
CCCCC(=O)N(c1ccc(C(=O)O)cc1)c1nc(-c2ccc(Cl)cc2)c(CC)s1	–	3.0[inhibitor]	–	–	3.0[inhibitor]	–	–	–
CCOC(=O)c1c(CSc2ccccc2)n(C)c2cc(Br)c(O)c(CN(C)C)c12	·	–	–	·	–	·	·	·
O=C(NCc1cccs1)c1cc(-c2ccc(O)cc2)on1	·	46[inhibitor]	–	·	–	–	–	–
O=C(CNC(=O)c1ccc(N2C(=O)c3ccccc3C2=O)cc1)OCC(=O)c1cccc2ccccc12	–	2.0[inhibitor]	–	–	4.0[inhibitor]	–	–	–
COC(=O)c1cc(S(=O)(=O)NCc2cccs2)c[nH]1	·	–	–	·	–	·	·	·
O=C(NCCCN1CCOCC1)c1ccc(/C=C2\Oc3ccccc3N(Cc3ccccc3F)C2=O)cc1	·	–	–	·	–	·	·	·

Screening data: PubChem, NMMLSC
